Test results from the EternaBench riboswitch data.

Test system: MS2 coat protein
Experiment: apparent Kd, MS2 coat protein; higher = weaker binding; RNA-MaP array; FMN 200 µM where present
Procedure, shortened: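 Each design was made on Illumina sequencing-chip clusters by stalled E. coli RNA polymerase and titrated with SNAP-549-labelled MS2 coat protein from 0.7 or 1.5 nM, doubling to 3 µM, in the absence and then the presence of constant ligand. The buffer was 100 mM Tris-HCl pH 7.5, 80 mM KCl, 4 mM MgCl2, BSA, DTT, yeast tRNA and Tween-20. The apparent Kd is the median of filtered per-cluster fits of binding curves, with green signal normalised to red-channel RNA signal and control-cluster median Fmax.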

[1] = designed as: OFF switch for flavin mononucleotide, no ligand
[2] = ligand present: flavin mononucleotide, designed as: OFF switch for flavin mononucleotide
[3] = designed as: ON switch for flavin mononucleotide, no ligand
[4] = ligand present: flavin mononucleotide, designed as: ON switch for flavin mononucleotide

Sequence	apparent Kd [1]	apparent Kd [2]	apparent Kd [3]	apparent Kd [4]
CAGCACGGAAACAAAGUCUUCGGACAUGAGGAUCACCCAUGUGAGGAUAUGCCUACUAAAAGUAGGCAGAAGGCACGCGUGCUG	17.1 nM	62.6 nM		
GGCGUGUGAGGAUAUCUGAUGUCUAACUUCGGUUAGACAUCAGAGAAGGCACAUGAGGAUCACCCAUGUCCGCC	67.5 nM	61.9 nM		
CUUCAGUCAGGAUAUCUGCACGCUGGUGAGACCGGACGGAAGGAGAAGGGACAUGAGGAUCACCCAUGUAAAGC	14 nM	17.5 nM		
AAAAAUGGAGGAUAUACAUGAGGAUCACCCAUGUGUGGGCAUACUAUGUCGGCGUCAGGUAGAAGGCCAAAAAA	40.8 nM	48.9 nM		
AGUAACAGAGGAUAUACUAUUUUAUGUGUUUAUUGUUUUGAACAUGAGGAUCACCCAUGUAGAAGGCUGAAUAA	24.4 nM	28 nM		
CUCUUGUGAGGAUAUCGAAGAAAAGAAAAGAAAGAAAAGAACGAGAAGGCACAUGAGGAUCACCCAUGUAAGAA	57.2 nM	171 nM		
GUAGCAUACCGAGGAUAUUCAGGGCGUGGUUAAACAUGAGGAUCACCCAUGUGGCGAAAGCCUAGGGAGAAGGCGGAAUGCUAC			28.7 nM	22.5 nM
CAGGCCUUAGGAUAUACACGGUGUCGAACGAGCUCCUACACACAUGAGGAUCACCCAUGUAGAAGGAAGGGAUA	24.6 nM	32 nM		
GUGGUCAGACAUGAGGAUCACCCAUGUGGAAUAAAUAAGGAGAAGGAUAUUGAAUAUAGGAUAUACAAGAAGGUCUGGUUGGUG			84.9 nM	87 nM
GGAAUAUUUACAGGAUAUGAUUUGUAAAUUCGAUCAGAAGGGUAGAUGUCUUACACGGUUUGUUACAUGAGGAUCACCCAUGUU			126 nM	42 nM
GGUUGGCGAGGAUAUACAUGAGGAUCACCCAUGUGGUCCUAAGAUAAAAUAGACCUUUGUAGAAGGCGCGGGUC	136 nM	122 nM		
CGCUGAGCGGUGAGGAUAUCGUGUUCGAAAGAACGUGAGAAGGCACAUGAGGAUCACCCAUGUGAUCCUCAUCG	17.1 nM	28.1 nM		
UAUUAACACGAAGGAUAUGCUUACAUGAGGAUCACCCAUGUAUGUAUAUUGAUCCAGAUUUUUGAGCAGAAGGUCGUGAGUAAA	35.3 nM	141 nM		
GCCUCAUAGUAGAAGGGACUUAGACAGUUAAGCAUCUUGUACAAUUAACAUGAGGAUCACCCAUGUCAGGAUAUACUAAGAGGC	8.02 nM	9.49 nM		
GGUACCUUUACAGGAUAUGCUAGGGUUUCCUUAGCAGAAGGGUGAUACAUGAGGAUCACCCAUGUGGUGCCAGGGCGUGAGCCC			117 nM	341 nM
AAUUUCAGAUGAGGAUAUUGACAUGAGGAUCACCCAUGUAUUUGGGAAUGUUUACUGAAUUCUUACGAGAAGGUAUACGAACUU	296 nM	200 nM		
UCAUUUAAUACAGGAUAUGUUAGUAUACAGUAGAUUGGUUAUUACAUAAUAACAGAAGGGUAGAACAUGAGGAUCACCCAUGUA			265 nM	96.2 nM
GACCUCACGGUCAGGAUAUCAGAACGUAAUGCGCAUGAGAAGGGACAUGAGGAUCACCCAUGUGGGCUCGUCGC	13.5 nM	17 nM		
CCAGCGUGUGUGAGGAUAUGCUGGUCCUUGGAUCAGCAGAAGGCACAUGAGGAUCACCCAUGUGAGAACGUUGG	23.1 nM	105 nM		
GCGCGGAACCUAGGAUAUCCGGCAUGGACAGGUGGUAAGUCUCCCACAUGAGGAUCACCCAUGUAGGAGAAGGAGGAUCACGGG	6.51 nM	6.7 nM		
CUGUGGGCCAUAGGAUAUGCGCAGAAUUAGCAAGCAGAAGGGUGGAUCGUACAAUAAUAACUACAUGAGGAUCACCCAUGUGCU			360 nM	39.6 nM
GGAAUCUGUGUCACUCCAUUGACAUGAGGAUCACCCAUGUCGCAGGAUAUCAGGCGCGGAGCGACUGAGAAGGGCGACUCGCGG	86.4 nM	50.5 nM		
CAUGUCUGAGGAUAUCGUUUUUUGUACAUGAGGAUCACCCAUGUCCUAUUUUUUAUAUUACGAGAAGGCAGUGGAU	36.4 nM	22.2 nM		
